# Test system: MS2 coat protein
# Test: apparent Kd, MS2 coat protein; higher = weaker binding; RNA-MaP array; FMN 200 µM where present
# Outline: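 The apparent Kd is the median of filtered binding-curve fits, one per cluster, to green signal normalised to red-channel RNA signal and control-cluster median Fmax. The clusters were on Illumina sequencing chips, and stalled E. coli RNA polymerase had transcribed the designs on them. Titration used SNAP-549-labelled MS2 coat protein from 0.7 or 1.5 nM, doubling to 3 µM, without and then with constant ligand, in 100 mM Tris-HCl pH 7.5, 80 mM KCl, 4 mM MgCl2, BSA, DTT, yeast tRNA and Tween-20.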
# [1] = designed as: OFF switch for flavin mononucleotide, no ligand
# [2] = ligand present: flavin mononucleotide, designed as: OFF switch for flavin mononucleotide
# [3] = designed as: ON switch for flavin mononucleotide, no ligand
# [4] = ligand present: flavin mononucleotide, designed as: ON switch for flavin mononucleotide
Sequence,apparent Kd [1],apparent Kd [2],apparent Kd [3],apparent Kd [4]
ACUUACUGAGGAUAUACAUAGAUUUACAUGAGGAUCACCCAUGUUCCUCUAUGUAUAAAUGUAGAAGGCAGAAGAA,0.0166 µM,0.0591 µM,,
AUAUGAUAGAUAGGAUAUACUGAGGUUGAAUGGGUAGAAGGAUCGAUAGGGAAGAAUACAUGAGGAUCACCCAUGUUGUGGAUU,,,0.0769 µM,0.0578 µM
ACUGGCUUGCAGAAGGGUGACAUGAGGAUCACCCAUGUAGCGGGCCGGCGUAAAGUCAGCGCGCCACAGGAUAUGCAGGCCUCG,,,0.074 µM,0.0452 µM
CACCGCGACAACGCGGUGUCACAUGAGGAUCACCCAUGUUCACAGGAUAUGCGAUAGCCAACGAAGCAGAAGGGUGAUUACUUA,,,0.0411 µM,0.111 µM
GCUGUCGCAUGAGGAUAUGGUCAGCUUUGCUGACCAGAAGGCAUGUCAAUAGACAUGAGGAUCACCCAUGUAGUAAAGACGGCU,,,0.313 µM,0.0324 µM
GCUCGAUGUGCUGAAAACAUGAGGAUCACCCAUGUAAAUGAUCAGGAUAUUUACGUGCUUUAUGUAGAGAAGGGAUCAUCGAGC,,,0.26 µM,0.0783 µM
ACAUGAGACUAAGGAUAUGGUGUACCUACAUGUGACAUGAGGAUCACCCAUGUGGUAAGUAUGACUCAGAAGGUAGAGAUAUGU,,,0.414 µM,0.0372 µM
UGUGUGUGUGUGAGGAUAUCGGGCCCGAAAGGGCCCGAGAAGGCACAUGAGGAUCACCCAUGUAAGCGCGCGCG,0.321 µM,0.108 µM,,
CAAUUCCGAGGAUAUACAUGAGGAUCACCCAUGUCGGGCCUCAGCGUUUAGCGCCUCAGUAGAAGGCGGGUUUC,0.0283 µM,0.0348 µM,,
GGACGUCACAUCUACAUGAGGAUCACCCAUGUCAAAAGACAUGAGGAUAUGCUACCUAAUUGGUAGCAGAAGGCAUGGACGUCC,,,1.07 µM,0.0715 µM
GCGUGGUUCUAGAAGGUGCUAGCGAUAAGCUAGCAAGGAUAUAGACAUGAGGAUCACCCAUGUCUAAGAGAAAUAGACACACGC,0.00456 µM,0.00509 µM,,
AGUACGUCAGGAUAUCUGAUGUCUAACUUCGGUUAGACAUCAGAGAAGGGACAUGAGGAUCACCCAUGUACUAG,0.0387 µM,0.0426 µM,,
AGACUGAAGCAAGGAUAUUGUAAGGUUAAUGUACAAGAAGGUGCUGUUUAUGUCUCUUAACAUGAGGAUCACCCAUGUUUUGGU,,,0.0239 µM,0.0199 µM
GAUAGAGAGCAGGAUAUCAUAGAAAUGUAUGAAUGAGAAGGGCUCACAUGAGGAUCACCCAUGUGGUCCUAGAU,0.0258 µM,0.236 µM,,
GGUGCGUUUGUGAGGAUAUGCUGGUCCUUGGUUCUGCAGAAGGCACAUGAGGAUCACCCAUGUGGUGUCGUACC,0.077 µM,0.162 µM,,
AAGGAUAGAGGAUAUGCAUAGAUACAGAUUCAUGUAGAACUACAUGAGGAUCACCCAUGUAGAAGGCUAUCCUA,0.0186 µM,0.0508 µM,,
GCACUUUUAUUUUAACCGUUUCGAACAUGAGGAUCACCCAUGUAGGAUAUGCUAAAAGUUGUGAUGCAGAAGGACAUUAAGUGC,0.00715 µM,0.00729 µM,,
CAGCGAUAGCUGAAUGGUACAUGGGAGGAUAUGGGUUGAUACAUGAGGAUCACCCAUGUUUAAUACUAGAAGGCCCAUGUACCU,,,0.316 µM,0.011 µM
UGCGGCGCGGGCCACCGCAGGGCCAGAAGGACAUGAGGAUCACCCAUGUGGCAGGACAGGGCGGUGUAGGAUAUGGCAGGCUGG,0.0167 µM,0.0208 µM,,
CCCUCGCGAGGAUAUGCAUCCUCCCUCAUUUCUUUCACUACACAUGAGGAUCACCCAUGUAGAAGGCGCUCUCC,0.0499 µM,0.0386 µM,,
GAUGAGGUAGGAUAUACGAUAAUAUAGGGUAGAUAUAUAACACAUGAGGAUCACCCAUGUAGAAGGACCAGUAC,0.0386 µM,0.0612 µM,,
AUUUUGUCAGGAUAUGAGUAGUAGGAUGAGAGUGCUACUACUUAGAAGGGACAUGAGGAUCACCCAUGUCUUCC,0.0142 µM,0.0167 µM,,
ACGUGACGGUUCGCGAGUGGACGGAGAAGGCAGACAUGAGGAUCACCCAUGUGAGCCUGCUAUUCUGAGGAUAUCCGUUCGCAC,0.0257 µM,0.13 µM,,
GUCGGAAACGACAAGUAGCAAUCGGAGGAUAUUCAUUAAAACAUGAGGAUCACCCAUGUAAAUUGGGAGAAGGCCGAUUGCUAC,,,0.0178 µM,0.00531 µM
GCGUGACAUGAGGAUCACCCAUGUGAGGAUAUCUGGAUAAUUUUUAUUUUAGAUAUCCAGAGAAGGCACAUGCU,0.0638 µM,0.156 µM,,
GGGUGGCGUAGAGGAUAUGUGGUACAUGAGGAUCACCCAUGUGCAUAUGAUGUUCAUGUUUAUGUAUAGAAGGCUACGUCGCUA,,,0.0261 µM,0.0364 µM
AUCAGCUCGUCAGGAUAUACAUCACUGCGUCAGCAGUGUGGUAAGAUCACAUGAGGAUCACCCAUGUAGAAGGGACGAGCUGAU,0.0139 µM,0.252 µM,,
CCUCUACAUGAGGAUCACCCAUGUGAGGAUAUGCGAGGCGCGCUCGAUGAGCGCGCCGGUAGAAGGCAUGUGGU,0.0232 µM,0.0499 µM,,

Sequence,apparent Kd [1],apparent Kd [2],apparent Kd [3],apparent Kd [4]
ACAGAGUGAAGACAGGAUAUUCGCGAUGGCACAUGAGGAUCACCCAUGUUUUGAGCACAUAAACAGAAGAAGGGUUAAAACUCAG,,,0.132 µM,0.0138 µM
CAUUUUGCCGAGGAUAUGGAGGAUGACACUCUACCAGAAGGUGGCACAUGAGGAUCACCCAUGUGGAGUUCGCG,0.0793 µM,0.0927 µM,,
AACUCGUCAGGAUAUGCGCGCAGUUGCUGCGCUUCGCCGUUGCAGAAGGGACAUGAGGAUCACCCAUGUAGGUC,0.0358 µM,0.0435 µM,,
GGGCCGUAGUAGAAGGGAUAUACGAUAGGUAUAUCAGGAUAUACAUGAGGAUCACCCAUGUUCUUACAGUGAUAGUCCUCCCUA,0.0284 µM,0.0658 µM,,
GGUUAUUGCAAGGAUAUGCUUUUUUGUGAAAUUGCAGAAGGUGCAACAUGAGGAUCACCCAUGUUGGAUGGGUU,0.104 µM,0.131 µM,,
UAGCAAACGACCUGUGUGUGACAUGAGGAUCACCCAUGUUAGAGAAGGCCGAUAGCGCCGCGUACGGAGGAUAUCUGACAGGGA,0.0241 µM,0.0303 µM,,
CUACGAACGAUAGGAUAUACUGAGGUUGAGUGGGUAGAAGGAUCGAUAGUGGAGAAGACAUGAGGAUCACCCAUGUUGUGGAUU,,,0.176 µM,0.0455 µM
AUCUCCUCUGUCAGGAUAUAUAAACUGUUGCAGUGGUAGAAGGGACAUGAGGAUCACCCAUGUAAUAUAAAUAA,0.0256 µM,0.0714 µM,,
GCCGGAUUUGUGAGGAUAUACCUAUGGAUACAUAGGUAGAAGGCACAUGAGGAUCACCCAUGUUCCUCACCGGC,0.033 µM,0.288 µM,,
CAUCAGGUACGAGGAUAUCCGCGAUCUCUUCGAGGAGAAGGCGUACAUGAGGAUCACCCAUGUGGGCGAGGCAGACGAAGUCUG,0.0963 µM,0.0609 µM,,
AAGAAACAUGAGGAUCACCCAUGUGAGGAUAUGUAAAAUAAAAUAAAAUAAAUAAUAAACAGAAGGCACAAAGG,0.068 µM,0.0765 µM,,
UAUAUAUAAUAUAUUAACAUGAGGAUCACCCAUGUCGCUAGACAGGAUAUAUUUAAUUUUUUUAAGUAGAAGGGUCAUAUAAUU,,,0.0683 µM,0.0809 µM
GUUAAUUAGUGAGGAUAUACAGUAUUUAAUACUGUAGAAGGCACAAUCCUCAAGACAUGAGGAUCACCCAUGUGAUAAUAAGAU,0.0544 µM,0.203 µM,,
AAGGAUCGAGGAUAUACAUAGAUACAGAUACAUGUAGACCUACAUGAGGAUCACCCAUGUAGAAGGCGAUCCUA,0.0225 µM,0.0547 µM,,
CCAACCGGCACCGGUUGAACAUGAGGAUCACCCAUGUACUCCAGAAGGCCGCCCAAGAACGGAGUGGAGGAUAUGGAGGUUCUC,,,0.0155 µM,0.012 µM
GGUGGGAGGUAGACUGGACGGGCAACAUGAGGAUCACCCAUGUAGGAUAUCGUGUGUGUCAACGACGAGAAGGGCGUAGGCGGA,0.0203 µM,0.0171 µM,,
UGUCGGAGCGGAGGAUAUUACAUGAGGAUCACCCAUGUAUGAACCAAUAGCUGGAAACAGCAAUGUAAGAAGGCUGCUCCGACA,0.00967 µM,0.131 µM,,
ACGUGUCGUGUAGGAUAUGACACAGGAAACUGGUCAGAAGGACAUGAGGAUCACCCAUGUAGAGUGUGUAAGGAUGACGUAUGC,0.052 µM,0.199 µM,,
CAGCAUAAGUAGAAGGCUAUAUAUUUAAUUAUAUAAGGAUAUACAUGAGGAUCACCCAUGUGUUCCAGCUGAAUAAUAAUAUAU,0.00549 µM,0.00582 µM,,
CCGGAAAUAGAGGAUAUCGUAUCGGAUACGAUACGAGAAGGCUAUACAUGAGGAUCACCCAUGUGUCCUACCGG,0.0164 µM,0.0405 µM,,
UCCACUGCUGAGAAGGGAUACGUCUGGCUCGCAUCAGGAUAUCGAUACAGUGCAGCAUGAGGACAUGAGGAUCACCCAUGUGUG,,,0.104 µM,0.0688 µM
AUACAUGAGGAUCACCCAUGUCGCAGGUUAAGGCCCAAACCGAGAAGGGAUUCGGUCAAGCCUAAUCAGGAUAUCGGUGGAGCC,,,0.0934 µM,0.0621 µM
GAUUUCGCAUGAGGAUAUGCUCCCGUUUCGGGAGCAGAAGGCAUGUCAUUAGACAUGAGGAUCACCCAUGUAGUUAAGAUUGAA,,,0.378 µM,0.0157 µM
AAAAAACAUGAGGAUCACCCAUGUGAGGAUAUGCGAAAAAAAAAAAAAAAAAAAAAAAGUAGAAGGCACAAAAA,0.0485 µM,0.173 µM,,
UAAAAGAAAGUAAGGAUAUCUAAAUUGGAAAAGAGAGAGAAGGUACAUGAGGAUCACCCAUGUAGGGUAUCCGG,0.0521 µM,0.0728 µM,,
AGCAGUACAGGAUAUACAUGAGGAUCACCCAUGUGAAAAUUAAGUGGCGUACCACAAAGUAGAAGGGUACUGCA,0.032 µM,0.117 µM,,
GGUACCAUGUAGAAGGCAGAUCUGAUUCAGAUCUGAGGAUAUACAUGAGGAUCACCCAUGUAAAGGCACCGCACGAGAGUGCAA,0.0324 µM,0.108 µM,,
